Assay results as given in ChEMBL document CHEMBL4837210 (Eur J Med Chem, 2021).
≈ marks a conversion by molar mass, not a printed value.

Assays:
[1] = test system: Bacillus subtilis; assay: Antibacterial activity against penicillin-susceptible Bacillus subtilis ATCC 9372 assessed as bacterial growth inhibition incubated for 24 hrs by CLSI protocol based broth microdilution method; type: functional
[2] = test system: Enterococcus faecium; assay: Antibacterial activity against vancomycin-resistant Enterococcus faecium ATCC 51559 assessed as bacterial growth inhibition incubated for 24 hrs by CLSI protocol based broth microdilution method; conditions: ATCC 51559, 24 h
[3] = test system: Enterococcus faecalis; assay: Antibacterial activity against vancomycin-susceptible Enterococcus faecalis ATCC 29212 assessed as bacterial growth inhibition incubated for 24 hrs by CLSI protocol based broth microdilution method; type: functional
[4] = test system: Escherichia coli; assay: Antibacterial activity against penicillin-susceptible Escherichia coli ATCC 25922 assessed as inhibition of bacterial growth measured by broth microdilution method; type: functional; conditions: time 24 hrs
How it was run: (§1)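 Broth microdilution in Mueller Hinton broth. A 0.5 McFarland suspension was diluted tenfold, giving an inoculum of 1.5 × 10⁷ cfu/mL. This was added to 2-fold serial compound dilutions from […]. Plates were incubated aerobically at 37 °C for 24 h. MIC was the lowest concentration with no visible turbidity.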

[5] = test system: Staphylococcus aureus; assay: Antibacterial activity against erythromycin-susceptible Staphylococcus aureus ATCC 25923 assessed as bacterial growth inhibition incubated for 24 hrs by CLSI protocol based broth microdilution method; type: functional
[6] = test system: Streptococcus pyogenes; assay: Antibacterial activity against erythromycin-susceptible Streptococcus pyogenes clinical isolate 1 assessed as bacterial growth inhibition incubated for 24 hrs by CLSI protocol based broth microdilution method; type: functional
[7] = test system: Staphylococcus aureus; assay: Antibacterial activity against Staphylococcus aureus assessed as inhibition of bacterial growth measured by broth microdilution method; type: functional; conditions: time 24 hrs; how it was run: as §1
[8] = test system: Pseudomonas aeruginosa; assay: Antibacterial activity against penicillin-susceptible Pseudomonas aeruginosa ATCC27853 assessed as bacterial growth inhibition incubated for 24 hrs by CLSI protocol based broth microdilution method; type: functional
[9] = test system: Enterococcus faecalis; assay: Antibacterial activity against vancomycin-resistant Enterococcus faecalis ATCC 51299 assessed as bacterial growth inhibition incubated for 24 hrs by CLSI protocol based broth microdilution method; type: functional
[10] = test system: Staphylococcus aureus; assay: Antibacterial activity against methicillin-resistant Staphylococcus aureus ATCC 43300 assessed as inhibition of bacterial growth by broth microdilution method; type: functional; conditions: time 24 hrs
How it was run: (§2)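 Broth microdilution MIC. A 0.5 McFarland suspension was diluted 10-fold and added at 1.5 × 10⁷ cfu/mL to 2-fold dilutions (0.125–64) in Mueller Hinton broth. Incubated aerobically 24 h at 37 °C. MIC was the lowest concentration with no visible turbidity.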

[11] = test system: Enterococcus faecium; assay: Antibacterial activity against vancomycin-susceptible Enterococcus faecium ATCC19434 assessed as bacterial growth inhibition incubated for 24 hrs by CLSI protocol based broth microdilution method; conditions: ATCC19434, 24 h
[12] = test system: Bacillus pumilus; assay: Antibacterial activity against penicillin-susceptible Bacillus pumilus CMCC 63202 assessed as bacterial growth inhibition by broth dilution method; type: functional; conditions: time 24 hrs; how it was run: as §1
[13] = test system: Staphylococcus epidermidis; assay: Antibacterial activity against penicillin-resistant Staphylococcus epidermidis assessed as inhibition of bacterial growth measured by broth microdilution method; type: functional; conditions: time 24 hrs
[14] = test system: Staphylococcus aureus; assay: Antibacterial activity against penicillin-resistant Staphylococcus aureus assessed as inhibition of bacterial growth measured by broth microdilution method; type: functional; conditions: time 24 hrs; how it was run: as §2
[15] = test system: Streptococcus pyogenes; assay: Antibacterial activity against erythromycin-resistant Streptococcus pyogenes 2 assessed as bacterial growth inhibition incubated for 24 hrs by CLSI protocol based broth microdilution method; type: functional

Structure (SMILES)	MIC [1]	MIC [2]	MIC [3]	MIC [4]	MIC [5]	MIC [6]	MIC [7]	MIC [8]	MIC [9]	MIC [10]	MIC [11]	MIC [12]	MIC [13]	MIC [14]	MIC [15]
CCc1ccc(C#Cc2c3ccccc3[n+](C)c3ccccc23)cc1.[I-]	2 µg/mL	4 µg/mL	2 µg/mL	> 64 µg/mL	2 µg/mL	4 µg/mL	2 µg/mL	> 64 µg/mL	8 µg/mL	2 µg/mL	4 µg/mL	2 µg/mL	8 µg/mL	4 µg/mL	4 µg/mL
CCCCc1ccc(-c2c3ccccc3[n+](C)c3ccccc23)cc1.[I-]	0.5 µg/mL	2 µg/mL	4 µg/mL	64 µg/mL	0.03 µg/mL	1 µg/mL	< 0.125 µg/mL	> 64 µg/mL	4 µg/mL	2 µg/mL	4 µg/mL	1 µg/mL	2 µg/mL	8 µg/mL	2 µg/mL
C[n+]1c2ccccc2c(C#Cc2ccc(-c3ccccc3)cc2)c2ccccc21.[I-]	8 µg/mL	> 64 µg/mL	–	> 64 µg/mL	8 µg/mL	16 µg/mL	16 µg/mL	> 64 µg/mL	> 64 µg/mL	16 µg/mL	–	8 µg/mL	8 µg/mL	16 µg/mL	16 µg/mL
C[n+]1c2ccccc2c(-c2ccc(-c3ccccc3)cc2)c2ccccc21.[I-]	1 µg/mL	2 µg/mL	4 µg/mL	64 µg/mL	0.125 µg/mL	0.5 µg/mL	0.25 µg/mL	> 64 µg/mL	4 µg/mL	16 µg/mL	4 µg/mL	1 µg/mL	2 µg/mL	8 µg/mL	1 µg/mL
C[n+]1c2ccccc2cc2ccccc21.[I-]	> 64 µg/mL	> 64 µg/mL	> 64 µg/mL	> 64 µg/mL	> 64 µg/mL	> 64 µg/mL	> 64 µg/mL	> 64 µg/mL	> 64 µg/mL	> 64 µg/mL	> 64 µg/mL	> 64 µg/mL	> 64 µg/mL	–	> 64 µg/mL
COc1ccc(/C=C/c2c3ccccc3[n+](C)c3ccccc23)cc1OC.[I-]	8 µg/mL	–	–	> 64 µg/mL	4 µg/mL	2 µg/mL	8 µg/mL	> 64 µg/mL	–	16 µg/mL	–	1 µg/mL	32 µg/mL	64 µg/mL	4 µg/mL
Cc1ccc(-c2c3ccccc3[n+](C)c3ccccc23)cc1.[I-]	4 µg/mL	–	–	> 64 µg/mL	1 µg/mL	4 µg/mL	4 µg/mL	> 64 µg/mL	–	64 µg/mL	–	8 µg/mL	64 µg/mL	> 64 µg/mL	16 µg/mL
C[n+]1c2ccccc2c(/C=C/c2ccc(-c3ccccc3)cc2)c2ccccc21.[I-]	1 µg/mL	–	–	32 µg/mL	0.5 µg/mL	0.5 µg/mL	1 µg/mL	> 64 µg/mL	–	2 µg/mL	–	2 µg/mL	2 µg/mL	4 µg/mL	0.5 µg/mL
COc1cccc(-c2c3ccccc3[n+](C)c3ccccc23)c1.[I-]	16 µg/mL	–	–	> 64 µg/mL	4 µg/mL	8 µg/mL	8 µg/mL	> 64 µg/mL	–	> 64 µg/mL	–	32 µg/mL	> 64 µg/mL	> 64 µg/mL	32 µg/mL
CCCCCNc1c2ccccc2[n+](C)c2ccccc12.[Cl-]	64 µg/mL	–	–	> 64 µg/mL	> 64 µg/mL	16 µg/mL	> 64 µg/mL	> 64 µg/mL	–	> 64 µg/mL	–	> 64 µg/mL	64 µg/mL	64 µg/mL	32 µg/mL
Cc1ccccc1C#Cc1c2ccccc2[n+](C)c2ccccc12.[I-]	8 µg/mL	–	–	> 64 µg/mL	4 µg/mL	8 µg/mL	2 µg/mL	> 64 µg/mL	–	4 µg/mL	–	8 µg/mL	16 µg/mL	8 µg/mL	16 µg/mL
COc1ccc2cc3[n+](cc2c1OC)CCc1cc2c(cc1-3)OCO2.[Cl-] [BERBERINE CHLORIDE]	> 64 µg/mL	> 64 µg/mL	> 64 µg/mL	> 64 µg/mL	64 µg/mL	> 64 µg/mL	> 64 µg/mL	> 64 µg/mL	> 64 µg/mL	> 64 µg/mL	> 64 µg/mL	> 64 µg/mL	> 64 µg/mL	–	64 µg/mL
C[n+]1c2ccccc2c(C#Cc2ccccc2)c2ccccc21.[I-]	2 µg/mL	–	–	> 64 µg/mL	2 µg/mL	4 µg/mL	2 µg/mL	> 64 µg/mL	–	2 µg/mL	–	8 µg/mL	4 µg/mL	4 µg/mL	8 µg/mL
C[n+]1c2ccccc2c(/C=C/c2ccc(F)cc2)c2ccccc21.[I-]	2 µg/mL	–	–	> 64 µg/mL	1 µg/mL	0.5 µg/mL	2 µg/mL	> 64 µg/mL	–	8 µg/mL	–	2 µg/mL	8 µg/mL	16 µg/mL	0.5 µg/mL
CCc1ccc(-c2c3ccccc3[n+](C)c3ccccc23)cc1.[I-]	2 µg/mL	–	–	> 64 µg/mL	0.25 µg/mL	2 µg/mL	1 µg/mL	> 64 µg/mL	–	16 µg/mL	–	4 µg/mL	32 µg/mL	64 µg/mL	4 µg/mL
C[n+]1c2ccccc2c(-c2ccc(OC(F)(F)F)cc2)c2ccccc21.[I-]	4 µg/mL	–	–	> 64 µg/mL	0.5 µg/mL	1 µg/mL	2 µg/mL	> 64 µg/mL	–	2 µg/mL	–	8 µg/mL	32 µg/mL	64 µg/mL	4 µg/mL
Cc1ccccc1-c1c2ccccc2[n+](C)c2ccccc12.[I-]	32 µg/mL	–	–	> 64 µg/mL	8 µg/mL	64 µg/mL	64 µg/mL	> 64 µg/mL	–	> 64 µg/mL	–	> 64 µg/mL	> 64 µg/mL	> 64 µg/mL	> 64 µg/mL
C[n+]1c2ccccc2c(-n2cccc2)c2ccccc21.[Cl-]	64 µg/mL	–	–	> 64 µg/mL	32 µg/mL	16 µg/mL	64 µg/mL	> 64 µg/mL	–	> 64 µg/mL	–	64 µg/mL	> 64 µg/mL	64 µg/mL	64 µg/mL
CN[C@H](CC(C)C)C(=O)N[C@H]1C(=O)N[C@@H](CC(N)=O)C(=O)N[C@H]2C(=O)N[C@H]3C(=O)N[C@H](C(=O)N[C@H](C(=O)O)c4cc(O)cc(O)c4-c4cc3ccc4O)[C@H](O)c3ccc(c(Cl)c3)Oc3cc2cc(c3O[C@@H]2O[C@H](CO)[C@@H](O)[C@H](O)[C@H]2O[C@H]2C[C@](C)(N)[C@H](O)[C@H](C)O2)Oc2ccc(cc2Cl)[C@H]1O [VANCOMYCIN]	0.5 µg/mL (≈ 0.345 µM)	–	–	> 64 µg/mL	–	0.25 µg/mL (≈ 0.173 µM)	–	> 64 µg/mL	–	–	2 µg/mL (≈ 1.38 µM)	2 µg/mL (≈ 1.38 µM)	–	–	1 µg/mL (≈ 0.69 µM)
CCCc1ccc(-c2c3ccccc3[n+](C)c3ccccc23)cc1.[I-]	1 µg/mL	–	–	> 64 µg/mL	0.25 µg/mL	1 µg/mL	0.25 µg/mL	> 64 µg/mL	–	4 µg/mL	–	2 µg/mL	8 µg/mL	16 µg/mL	4 µg/mL
C[n+]1c2ccccc2c(-c2cccc([N+](=O)[O-])c2)c2ccccc21.[I-]	64 µg/mL	–	–	> 64 µg/mL	16 µg/mL	16 µg/mL	32 µg/mL	> 64 µg/mL	–	64 µg/mL	–	> 64 µg/mL	> 64 µg/mL	> 64 µg/mL	64 µg/mL
CCOc1ccc(C#Cc2c3ccccc3[n+](C)c3ccccc23)cc1.[I-]	4 µg/mL	–	–	> 64 µg/mL	4 µg/mL	16 µg/mL	4 µg/mL	> 64 µg/mL	–	4 µg/mL	–	4 µg/mL	8 µg/mL	8 µg/mL	8 µg/mL
